Results reported in ChEMBL document CHEMBL2150981, “Discovery and optimization of benzotriazine di-N-oxides targeting replicating and nonreplicating Mycobacterium tuberculosis” (J Med Chem, 2012).
Values after ≈ are worked out from the molar mass of the structure shown.

Experiments:
[1] = test system: Mycobacterium tuberculosis; assay: Antitubercular activity against p-amino-salicyclic acid-resistant Mycobacterium tuberculosis ATCC 35821 after 5 days by resazurin-based microplate assay; assay type: functional; conditions: ATCC 35821, 120 h
How it was run: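 Mid-log cultures grown in 7H9 with glycerol, Tween-80 and ADC. Compounds in DMSO were tested two-fold from […] against ~10^5 CFU/mL, 37°C for 5 d. Resazurin was then added for a further 2 d, and fluorescence read at ex 530/em 590 with visual confirmation. MIC was the lowest concentration inhibiting 90% of growth. Final DMSO 0.625%; two-fold variation taken as assay error.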

[2] = test system: Mycobacterium tuberculosis; assay: Antitubercular activity against Mycobacterium tuberculosis H37Rv isolate SRI after 5 days by resazurin-based microplate assay; assay type: functional; conditions: 120 h
[3] = Solubility of the compound in 0.9% saline solution after 48 hrs by shake flask method at pH 7.4; assay type: physicochemical
How it was run: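 Shake-flask method in triplicate: ~20 mg of ground compound in 5 mL 0.9% saline pH 7.4, stirred at 25°C for 48 h. The sample was filtered through 0.45 µm PVDF and the filtrate quantified by HPLC at each compound's absorption maximum against a per-compound standard curve (R² > 0.99).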

[4] = test system: Mycobacterium tuberculosis; assay: Antitubercular activity against Mycobacterium tuberculosis H37Rv incubated for 10 days in anaerobic condition followed by 48 hrs incubation in aerobic condition by LORA assay; assay type: functional
[5] = Selectivity index, ratio of CC50 for Vero cells to MIC90 for Mycobacterium tuberculosis H37Rv isolate SRI; assay type: functional
Plasma = assay: Plasma concentration in Balb/c mouse at 100 mg/kg, po at 24 hrs; assay type: ADME, organism-based; design: dose 100 mg/kg, route oral; conditions: in vivo, BLD = below limit of detection
How it was run: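 Single oral gavage dose of 100 mg/kg to female mice, three mice per time point. Blood was drawn at 5, 15, 30, 60 min and 2, 4, 6, 8 and 24 h and processed to plasma for analysis. Noncompartmental PK analysis.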

[6] = test system: Mycobacterium tuberculosis; assay: Antitubercular activity against Mycobacterium tuberculosis H37Rv isolate ITR after 7 days by luminescence spectrometry; assay type: functional; conditions: 168 h
Vero = assay: (§1) Cytotoxicity against african green monkey Vero cells after 72 hrs by CellTiterGlo assay; conditions: chlorocebus sabaeus, vero, 72 h
[7] = as §1; conditions: chlorocebus sabaeus, Vero cells
L5178Y [8] = assay: Mutagenicity against mouse L5178Y cells at 100 ug/mL after 4 hrs by MOLY assay in absence of S9 fraction; assay type: toxicity, cell-based
How it was run: (§2)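 Mouse lymphoma tk+/- → tk-/- forward mutation assay, 4 h or 24 h exposure, with or without Aroclor 1254-induced rat-liver S9. Endpoints were suspension and relative total growth, relative cloning efficiency, mutation frequency, and small TFT-resistant colonies (<0.6 mm). A call was positive for significant mutation-frequency induction; induction only slightly above 40 × 10^-6 net over mean solvent control was considered biologically negative.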

L5178Y [9] = assay: Mutagenicity against mouse L5178Y cells at 50 ug/mL after 4 hrs by MOLY assay in absence of S9 fraction; assay type: toxicity, cell-based; how it was run: as §2
L5178Y [10] = assay: Mutagenicity against mouse L5178Y cells at 50 ug/mL after 4 hrs by MOLY assay in presence of S9 fraction; assay type: toxicity, cell-based; conditions: s9, 4 h; how it was run: as §2
Salmonella typhimurium [11] = assay: Mutagenicity in Salmonella typhimurium TA98 assessed as increase in number of revertant colonies by Ames test in presence of S9 fraction; assay type: toxicity, organism-based; conditions: salmonella enterica subsp. enterica serovar typhimurium
How it was run: (§3)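 Plate-incorporation Ames test in Salmonella typhimurium TA98 and TA100, with and without an Aroclor 1254-induced rat-liver metabolic activation system containing 10% S9. Revertant colonies counted per plate, with means and standard deviations and background lawn condition recorded.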

L5178Y [12] = assay: Mutagenicity against mouse L5178Y cells at 10 ug/mL after 4 hrs by MOLY assay in absence of S9 fraction; assay type: toxicity, cell-based; how it was run: as §2
L5178Y [13] = assay: Mutagenicity against mouse L5178Y cells at 25 ug/mL after 4 hrs by MOLY assay in absence of S9 fraction; assay type: toxicity, cell-based; how it was run: as §2
L5178Y [14] = assay: Mutagenicity against mouse L5178Y cells at 100 ug/mL after 4 hrs by MOLY assay in presence of S9 fraction; assay type: toxicity, cell-based; conditions: s9, 4 h; how it was run: as §2
L5178Y [15] = assay: Mutagenicity against mouse L5178Y cells at 25 ug/mL after 4 hrs by MOLY assay in presence of S9 fraction; assay type: toxicity, cell-based; conditions: s9, 4 h; how it was run: as §2
L5178Y [16] = assay: Mutagenicity against mouse L5178Y cells at 10 ug/mL after 4 hrs by MOLY assay in presence of S9 fraction; assay type: toxicity, cell-based; conditions: s9, 4 h; how it was run: as §2
Salmonella typhimurium [17] = assay: Mutagenicity in Salmonella typhimurium TA100 assessed as increase in number of revertant colonies by Ames test in absence of S9 fraction; assay type: toxicity, organism-based; conditions: salmonella enterica subsp. enterica serovar typhimurium; how it was run: as §3
Salmonella typhimurium [18] = assay: Mutagenicity in Salmonella typhimurium TA100 assessed as increase in number of revertant colonies by Ames test in presence of S9 fraction; assay type: toxicity, organism-based; conditions: salmonella enterica subsp. enterica serovar typhimurium; how it was run: as §3
Salmonella typhimurium [19] = assay: Mutagenicity in Salmonella typhimurium TA98 assessed as increase in number of revertant colonies by Ames test in absence of S9 fraction; assay type: toxicity, organism-based; conditions: salmonella enterica subsp. enterica serovar typhimurium; how it was run: as §3
L5178Y [20] = assay: Mutagenicity against mouse L5178Y cells at 10 ug/mL after 24 hrs by MOLY assay in absence of S9 fraction; assay type: toxicity, cell-based; how it was run: as §2
L5178Y [21] = assay: Mutagenicity against mouse L5178Y cells at 25 ug/mL after 24 hrs by MOLY assay in absence of S9 fraction; assay type: toxicity, cell-based; how it was run: as §2

Structure (SMILES) | MIC90 [1] | MIC90 [2] | MIC90 [4] | Selectivity Index [5] | MIC90 [6] | CC50 (Vero) | other results
CCNc1n[n+]([O-])c2ccccc2[n+]1[O-] | 1.2 mg/L (≈ 5.82 µM) | 1.2 mg/L (≈ 5.82 µM) | 0.37 mg/L (≈ 1.79 µM) | 17 | 0.57 mg/L (≈ 2.76 µM) | – | solubility thermodynamic at 48 h [3]: 1.35 mg/mL (≈ 6550 µM); Cp (Plasma): BLD
CC(C)(C)Nc1n[n+]([O-])c2ccccc2[n+]1[O-] | 1.2 mg/L (≈ 5.12 µM) | 1.2 mg/L (≈ 5.12 µM) | 0.82 mg/L (≈ 3.5 µM) | 6.4 | 1.9 mg/L (≈ 8.11 µM) | 8 mg/L (≈ 34.2 µM) | –
COCC(C)Nc1n[n+]([O-])c2cc(F)ccc2[n+]1[O-] (centres undefined) | – | 5 mg/L (≈ 18.6 µM) | 1.9 mg/L (≈ 7.08 µM) | 1.3 | 2 mg/L (≈ 7.46 µM) | – | CC50 at 72 h [7]: 6.3 mg/L (≈ 23.5 µM)
COCC(C)Nc1n[n+]([O-])c2cc(Cl)ccc2[n+]1[O-] (centres undefined) | – | 1.2 mg/L (≈ 4.21 µM) | 0.78 mg/L (≈ 2.74 µM) | 2.1 | 1.4 mg/L (≈ 4.92 µM) | – | CC50 at 72 h [7]: 2.6 mg/L (≈ 9.13 µM)
CCNc1n[n+]([O-])c2cccc(C)c2[n+]1[O-] | 0.31 mg/L (≈ 1.41 µM) | 0.62 mg/L (≈ 2.82 µM) | 0.48 mg/L (≈ 2.18 µM) | 36 | 0.51 mg/L (≈ 2.32 µM) | 22 mg/L (≈ 99.9 µM) | –
CCNc1n[n+]([O-])c2cc3c(cc2[n+]1[O-])CCC3 | 1.2 mg/L (≈ 4.87 µM) | 1.2 mg/L (≈ 4.87 µM) | 0.83 mg/L (≈ 3.37 µM) | 29 | 0.95 mg/L (≈ 3.86 µM) | 36 mg/L (≈ 146 µM) | Activity (L5178Y [8]): Toxic; Activity (L5178Y [9]): Toxic; Activity (L5178Y [10]): Toxic; Activity (Salmonella typhimurium [11]): Dose-dependent effect; Activity (L5178Y [12]): Toxic; Activity (L5178Y [13]): Toxic; Activity (L5178Y [14]): Toxic; Activity (L5178Y [15]): Toxic; Activity (L5178Y [16]): Toxic; Activity (Salmonella typhimurium [17]): Dose-dependent effect; Activity (Salmonella typhimurium [18]): Dose-dependent effect; Activity (Salmonella typhimurium [19]): Dose-dependent effect
[O-][n+]1nc(NC2CCC2)[n+]([O-])c2cc3c(cc21)CCC3 | 0.62 mg/L (≈ 2.28 µM) | 0.62 mg/L (≈ 2.28 µM) | 0.44 mg/L (≈ 1.62 µM) | 54 | 0.96 mg/L (≈ 3.53 µM) | 34 mg/L (≈ 125 µM) | –
CCNc1n[n+]([O-])c2cc(C)c(OC)cc2[n+]1[O-] | 1.2 mg/L (≈ 4.8 µM) | – | 2.5 mg/L (≈ 9.99 µM) | >40 | 3.5 mg/L (≈ 14 µM) | > 100 mg/L | –
[O-][n+]1nc(N2CCCC2)[n+]([O-])c2ccccc21 | 0.62 mg/L (≈ 2.67 µM) | 0.31 mg/L (≈ 1.33 µM) | – | 56 | – | 17 mg/L (≈ 73.2 µM) | –
[O-][n+]1nc(N2CCCC2)[n+]([O-])c2cc3c(cc21)CCC3 | 0.31 mg/L (≈ 1.14 µM) | 0.31 mg/L (≈ 1.14 µM) | 0.99 mg/L (≈ 3.64 µM) | 80 | 0.46 mg/L (≈ 1.69 µM) | 25 mg/L (≈ 91.8 µM) | Activity (L5178Y [8]): Non-toxic; Activity (L5178Y [9]): Non-toxic; Activity (L5178Y [10]): Non-toxic; Activity (Salmonella typhimurium [11]): Dose-dependent effect; solubility thermodynamic at 48 h [3]: 0.28 mg/mL (≈ 1030 µM); Activity (L5178Y [20]): Non-toxic; Activity (L5178Y [12]): Non-toxic; Activity (L5178Y [21]): Non-toxic; Activity (L5178Y [13]): Non-toxic; Activity (L5178Y [14]): Non-toxic; Activity (L5178Y [15]): Non-toxic; Cp (Plasma): BLD; Activity (L5178Y [16]): Non-toxic; Activity (Salmonella typhimurium [17]): Dose-dependent effect; Activity (Salmonella typhimurium [18]): Dose-dependent effect; Activity (Salmonella typhimurium [19]): Dose-dependent effect
[O-][n+]1nc(N2CCCCC2)[n+]([O-])c2cc3c(cc21)CCC3 | 0.31 mg/L (≈ 1.08 µM) | 0.62 mg/L (≈ 2.17 µM) | 0.49 mg/L (≈ 1.71 µM) | 13 | 0.4 mg/L (≈ 1.4 µM) | 21 mg/L (≈ 73.3 µM) | –
CN(C)c1n[n+]([O-])c2cc3c(cc2[n+]1[O-])CCC3 | 0.15 mg/L (≈ 0.609 µM) | 0.62 mg/L (≈ 2.52 µM) | 1.5 mg/L (≈ 6.09 µM) | 13 | 0.3 mg/L (≈ 1.22 µM) | 24 mg/L (≈ 97.5 µM) | –
CN(Cc1ccccc1)c1n[n+]([O-])c2cc3c(cc2[n+]1[O-])CCC3 | 0.07 mg/L (≈ 0.217 µM) | 0.31 mg/L (≈ 0.962 µM) | 0.41 mg/L (≈ 1.27 µM) | 53 | 0.15 mg/L (≈ 0.465 µM) | 17 mg/L (≈ 52.7 µM) | –
CN(CCc1ccccc1)c1n[n+]([O-])c2cc3c(cc2[n+]1[O-])CCC3 | 0.15 mg/L (≈ 0.446 µM) | 0.31 mg/L (≈ 0.922 µM) | 0.44 mg/L (≈ 1.31 µM) | 130 | 0.24 mg/L (≈ 0.713 µM) | 40 mg/L (≈ 119 µM) | –
CC1CCCCN1c1n[n+]([O-])c2cc3c(cc2[n+]1[O-])CCC3 (centres undefined) | 0.62 mg/L (≈ 2.06 µM) | 1.2 mg/L (≈ 4 µM) | 0.47 mg/L (≈ 1.56 µM) | >40 | 0.66 mg/L (≈ 2.2 µM) | > 50 mg/L | –
